{"source": "ChEMBL document CHEMBL1132226", "about": "“1,2,5-Oxadiazole N-oxide derivatives and related compounds as potential antitrypanosomal drugs: structure-activity relationships” (1999)", "key": {"[1]": {"system": "Trypanosoma cruzi", "test": "In vitro antitrypanosomal activity against Trypanosoma cruzi epimastigotes at dose 25 uM", "type": "functional", "method_in_brief": "(§1)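 T. cruzi Tulahuen 2 epimastigotes were grown at 28 °C in axenic BHI-tryptose medium with 10% fetal calf serum. Inocula came from a 10-day stationary culture, starting at 1 × 10⁶ cells/mL. Compound was added from a DMSO stock before inoculation, with final DMSO ≤0.4%; controls had 0.4% DMSO and no drug. Growth was read as A600 daily. Percent inhibition = {1 − [(Ap − A0p)/(Ac − A0c)]} × 100, using day-5 versus day-0 absorbances. Values are the mean of three experiments.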"}, "[2]": {"system": "Trypanosoma cruzi", "test": "(§2) The compound was tested in vitro for antitrypanosomal activity against Trypanosoma cruzi epimastigotes at a dose of 25 uM", "type": "functional", "method_in_brief": "as §1"}, "[3]": {"system": "Trypanosoma cruzi", "test": "as §2"}}}
{"smiles": "CN(C)CCCNC(=O)c1ccc2no[n+]([O-])c2c1", "values": [{"measurement": "inhibition at 25 µM", "setting": "[1]", "value": 15, "unit": "%"}]}
{"smiles": "CCCCNC(=O)c1ccc2nonc2c1", "values": [{"measurement": "inhibition at 25 µM", "setting": "[2]", "value": 0, "unit": "%"}]}
{"smiles": "O=C(NCCCN1CCOCC1)c1ccc2no[n+]([O-])c2c1", "values": [{"measurement": "inhibition at 25 µM", "setting": "[1]", "value": 19, "unit": "%"}]}
{"smiles": "CCN(CC)CCCNC(=O)N/N=C/c1ccc2no[n+]([O-])c2c1", "values": [{"measurement": "inhibition at 25 µM", "setting": "[1]", "value": 8, "unit": "%"}]}
{"smiles": "CCCCNC(=O)N/N=C/c1ccc2c(c1)[n+]([O-])c(C#N)c(N)[n+]2[O-]", "values": [{"measurement": "inhibition at 25 µM", "setting": "[1]", "value": 17, "unit": "%"}]}
{"smiles": "CCCCNC(=O)N/N=C/c1ccc2c(c1)[n+]([O-])cc[n+]2[O-]", "values": [{"measurement": "inhibition at 25 µM", "setting": "[1]", "value": 23, "unit": "%"}]}
{"smiles": "CCCCNC(=O)N/N=C/c1no[n+]([O-])c1C", "values": [{"measurement": "inhibition at 25 µM", "setting": "[1]", "value": 0, "unit": "%"}]}
{"smiles": "[O-][n+]1onc(-c2ccccc2)c1CNCCCN1CCOCC1", "values": [{"measurement": "inhibition at 25 µM", "setting": "[1]", "value": 38, "unit": "%"}]}
{"smiles": "CCCCCCNC(=O)N/N=C/c1c(-c2ccccc2)no[n+]1[O-]", "values": [{"measurement": "inhibition at 25 µM", "setting": "[1]", "value": 53, "unit": "%"}]}
{"smiles": "Cc1c(CNCCCN2CCOCC2)no[n+]1[O-]", "values": [{"measurement": "inhibition at 25 µM", "setting": "[1]", "value": 0, "unit": "%"}]}
{"smiles": "O=C(NCCCN1CCCCC1)c1ccc2no[n+]([O-])c2c1", "values": [{"measurement": "inhibition at 25 µM", "setting": "[1]", "value": 45, "unit": "%"}]}
{"smiles": "CCCCCCNC(=O)N/N=C/c1ccc2no[n+]([O-])c2c1", "values": [{"measurement": "inhibition at 25 µM", "setting": "[1]", "value": 55, "unit": "%"}]}
{"smiles": "CCCCNC(=O)N/N=C/c1ccc2no[n+]([O-])c2c1", "values": [{"measurement": "inhibition at 25 µM", "setting": "[1]", "value": 45, "unit": "%"}]}
{"smiles": "CCCCNC(=O)N/N=C/c1c(C)[n+]([O-])c2ccccc2[n+]1[O-]", "values": [{"measurement": "inhibition at 25 µM", "setting": "[1]", "value": 6, "unit": "%"}]}
{"smiles": "CCCCCCNC(=O)c1ccc2no[n+]([O-])c2c1", "values": [{"measurement": "inhibition at 25 µM", "setting": "[1]", "value": 79, "unit": "%"}]}
{"smiles": "CCCCNC(=O)N/N=C/c1c(-c2ccccc2)no[n+]1[O-]", "values": [{"measurement": "inhibition at 25 µM", "setting": "[1]", "value": 17, "unit": "%"}]}
{"smiles": "CCN(CC)CCCNCc1c(-c2ccccc2)no[n+]1[O-]", "values": [{"measurement": "inhibition at 25 µM", "setting": "[1]", "value": 22, "unit": "%"}]}
{"smiles": "CCCCNC(=O)c1ccc2no[n+]([O-])c2c1", "values": [{"measurement": "inhibition at 25 µM", "setting": "[1]", "value": 90, "unit": "%"}]}
{"smiles": "Cc1c(CNCCCN2CCCCC2)no[n+]1[O-]", "values": [{"measurement": "inhibition at 25 µM", "setting": "[1]", "value": 0, "unit": "%"}]}
{"smiles": "CCCCNCc1ccc2no[n+]([O-])c2c1", "values": [{"measurement": "inhibition at 25 µM", "setting": "[1]", "value": 21, "unit": "%"}]}
{"smiles": "CCCCNC(=O)N/N=C/c1ccc2nonc2c1", "values": [{"measurement": "inhibition at 25 µM", "setting": "[1]", "value": 0, "unit": "%"}]}
{"smiles": "CCCCNC(=O)NNCc1ccc2no[n+]([O-])c2c1", "values": [{"measurement": "inhibition at 25 µM", "setting": "[1]", "value": 55, "unit": "%"}]}
{"smiles": "CCCCCCNC(=O)c1ccc2nonc2c1", "values": [{"measurement": "inhibition at 25 µM", "setting": "[2]", "value": 10, "unit": "%"}]}
{"smiles": "CCN(CC)CCCNC(=O)c1ccc2no[n+]([O-])c2c1", "values": [{"measurement": "inhibition at 25 µM", "setting": "[1]", "value": 17, "unit": "%"}]}
{"smiles": "CCCCNC(=O)N/N=C/c1ccc2c(c1)[n+]([O-])c(C)c(C)[n+]2[O-]", "values": [{"measurement": "inhibition at 25 µM", "setting": "[1]", "value": 0, "unit": "%"}]}
{"smiles": "CCCCCCNC(=O)N/N=C/c1no[n+]([O-])c1C", "values": [{"measurement": "inhibition at 25 µM", "setting": "[1]", "value": 3, "unit": "%"}]}
{"smiles": "CN(C)CCCNC(=O)N/N=C/c1ccc2no[n+]([O-])c2c1", "values": [{"measurement": "inhibition at 25 µM", "setting": "[1]", "value": 11, "unit": "%"}]}
{"smiles": "CC1CS(=O)(=O)CCN1/N=C/c1ccc([N+](=O)[O-])o1", "note": "(stereo not drawn) [NIFURTIMOX]", "values": [{"measurement": "inhibition at 25 µM", "setting": "[3]", "value": 100, "unit": "%"}]}
